The term pEC50 denotes the EC50 on a negative log10 scale, so that one unit is a factor of ten.

A short description of assay [1]: Neuroprotective activity against tetracycline removal-induced cytotoxicity in human MC65 cells assessed as increase in cell viability incubated for 72 hrs by MTT assay. In kind it is functional, cell-based. As to conditions: MC65, 72 h. The gist of the method:
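MC65 cells (C99 expression under tetracycline suppression; cytotoxicity induced by TC removal) treated across a concentration range for 72 h under −TC, with +TC cultures as 100% viability reference. Viability read by MTT. EC50 reported as mean ± SEM of three independent experiments.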
For orientation: Tetrazolium dyes change colour on reduction, which living cells bring about.

The species entered for assay [2] is Homo sapiens. Kind of assay: Neuroprotective activity against tetracycline removal-induced oxidative stress in human MC65 cells assessed as reduction in accumulation of intracellular ROS at 1 uM incubated for 48 hrs by DCFH-DA staining-based fluorescence analysis relative to control. In kind it is functional, cell-based. An outline of the steps:
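MC65 cells without TC given compound (1 μM) for 48 h, then incubated with DCFH-DA (25 μM) for 1 h. ROS given as percentage of fluorescence intensity relative to +TC control; error bars SEM, Student t-test versus −TC control.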

Assay [3] can be described thus: Metal chelating activity assessed as compound-Fe2+ complex formation at 50 uM after 10 mins by UV-vis spectroscopy. An outline of the steps: (§1)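 Compound at 50 μM mixed with CuSO₄, FeCl₂ or ZnCl₂ (60 μM) at room temperature for 10 min; UV-vis spectrum then recorded from 300 to 550 nm.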
The nature of assay [4]: Metal chelating activity assessed as compound-Cu2+ complex formation at 50 uM after 10 mins by UV-vis spectroscopy. An outline of the steps: as §1
The species entered for assay [5] is Homo sapiens. Put plainly: Neuroprotective activity against tetracycline removal-induced mitochondrial oxidative stress in human MC65 cells assessed as reduction in accumulation of mitoROS at 0.1 to 1 uM incubated for 48 hrs by MitoSOX red dye-based flow cytometric analysis relative to control. In kind it is functional, cell-based. The gist of the method:
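After TC removal, MC65 cells were exposed to compound at 1, 0.3 or 0.1 μM for 48 h, then loaded with MitoSOX (2.5 μM) for 30 min. Mitochondrial ROS expressed as percent fluorescence intensity versus +TC control; error bars SEM, Student t-test versus −TC control.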
Background: Flow cytometry measures light scatter and fluorescence of single cells or particles in a stream.

Assay [6] in a line: Metal chelating activity assessed as compound-Zn2+ complex formation at 50 uM after 10 mins by UV-vis spectroscopy. An outline of the steps:
as §1

pEC50: −log10 of the molar value. Calls of active or inactive are those of the source. The rule behind the calls is not given here.

Take `COc1cc(/C=C/C(=O)C(Cc2cn(CCC(=O)NCCCN3CCN(CCCNC(=O)CCC(=O)NCCCN4CCN(CCCNC(=O)CO[C@H]5CC[C@@]6(C)C(=CC[C@H]7[C@@H]8CC[C@H]([C@H](C)CCCC(C)C)[C@@]8(C)CC[C@@H]76)C5)CC4)CC3)nn2)C(=O)/C=C/c2ccc(O)c(OC)c2)ccc1O`: the pEC50 in assay [1] is 6.99. For the same compound, in assay [2], the outcome was Active.

For the compound `COc1cc(/C=C/C(=O)C(Cc2cn(CCC(=O)NCCCN3CCN(CCCNC(=O)CO[C@H]4CC[C@@]5(C)C(=CC[C@H]6[C@@H]7CC[C@H]([C@H](C)CCCC(C)C)[C@@]7(C)CC[C@@H]65)C4)CC3)nn2)C(=O)/C=C/c2ccc(O)c(OC)c2)ccc1O`, the result in assay [3], in assay [4] and in assay [2] was Active. In addition, the pEC50 in assay [1] is 7.09. The Activity result in assay [5] was “Dose-dependent effect”. Also, the result in assay [6] was inactive.

Take `COc1cc(/C=C/C(=O)C(Cc2cn(CCC(=O)NCCCN3CCN(CCCNC(=O)CCN4CCN(CCCO[C@H]5CC[C@@]6(C)C(=CC[C@H]7[C@@H]8CC[C@H]([C@H](C)CCCC(C)C)[C@@]8(C)CC[C@@H]76)C5)CC4)CC3)nn2)C(=O)/C=C/c2ccc(O)c(OC)c2)ccc1O`: the result in assay [3], in assay [4] and in assay [2] was Active. In addition, the pEC50 in assay [1] was 6.87. The result in assay [6] was inactive.

`COc1cc(/C=C/C(=O)C(Cc2cn(CCCCC(=O)NCCCN3CCN(CCCNC(=O)CO[C@H]4CC[C@@]5(C)C(=CC[C@H]6[C@@H]7CC[C@H]([C@H](C)CCCC(C)C)[C@@]7(C)CC[C@@H]65)C4)CC3)nn2)C(=O)/C=C/c2ccc(O)c(OC)c2)ccc1O`: in assay [1], the pEC50 is 6.97. For the same compound, the outcome in assay [2] was Active.

Turning to `COc1cc(/C=C/C(=O)C(Cc2cn(CCCCNC(=O)CCC(=O)NCCCN3CCN(CCCNC(=O)CO[C@H]4CC[C@@]5(C)C(=CC[C@H]6[C@@H]7CC[C@H]([C@H](C)CCCC(C)C)[C@@]7(C)CC[C@@H]65)C4)CC3)nn2)C(=O)/C=C/c2ccc(O)c(OC)c2)ccc1O`, the pEC50 in assay [1] is 6.85. In addition, the result in assay [2] was Active.

Take `COc1cc(/C=C/C(=O)C(Cc2cn(CCNC(=O)CCC(=O)NCCCN3CCN(CCCNC(=O)CCN4CCN(CCCO[C@H]5CC[C@@]6(C)C(=CC[C@H]7[C@@H]8CC[C@H]([C@H](C)CCCC(C)C)[C@@]8(C)CC[C@@H]76)C5)CC4)CC3)nn2)C(=O)/C=C/c2ccc(O)c(OC)c2)ccc1O`: the pEC50 in assay [1] is 6.88. In addition, the result in assay [2] was Active.

Turning to `COc1cc(/C=C/C(=O)C(Cc2cn(CCCCC(=O)NCCCN3CCN(CCCNC(=O)CCN4CCN(CCCO[C@H]5CC[C@@]6(C)C(=CC[C@H]7[C@@H]8CC[C@H]([C@H](C)CCCC(C)C)[C@@]8(C)CC[C@@H]76)C5)CC4)CC3)nn2)C(=O)/C=C/c2ccc(O)c(OC)c2)ccc1O`, the pEC50 in assay [1] is 6.62. Also, the outcome in assay [2] was Active.

Consider `COc1cc(/C=C/C(=O)C(Cc2cn(CCCCC(=O)NCCCN3CCN(CCCNC(=O)CCC(=O)NCCCN4CCN(CCCNC(=O)CO[C@H]5CC[C@@]6(C)C(=CC[C@H]7[C@@H]8CC[C@H]([C@H](C)CCCC(C)C)[C@@]8(C)CC[C@@H]76)C5)CC4)CC3)nn2)C(=O)/C=C/c2ccc(O)c(OC)c2)ccc1O`, for which the pEC50 in assay [1] was 6.98. Besides, the outcome in assay [2] was Active.

For the compound `COc1cc(/C=C/C(=O)C(Cc2cn(CCNC(=O)CCC(=O)NCCCN3CCN(CCCNC(=O)CO[C@H]4CC[C@@]5(C)C(=CC[C@H]6[C@@H]7CC[C@H]([C@H](C)CCCC(C)C)[C@@]7(C)CC[C@@H]65)C4)CC3)nn2)C(=O)/C=C/c2ccc(O)c(OC)c2)ccc1O`, the pEC50 in assay [1] is 7.13. Further, the outcome in assay [2] was Active.

In the case of `COc1cc(/C=C/C(=O)C(Cc2cn(CCCCNC(=O)CCC(=O)NCCCN3CCN(CCCNC(=O)CCN4CCN(CCCO[C@H]5CC[C@@]6(C)C(=CC[C@H]7[C@@H]8CC[C@H]([C@H](C)CCCC(C)C)[C@@]8(C)CC[C@@H]76)C5)CC4)CC3)nn2)C(=O)/C=C/c2ccc(O)c(OC)c2)ccc1O`, in assay [1], the pEC50 was 6.44. Further, in assay [2], the outcome was Active.
